Test results as given in ChEMBL document CHEMBL1145088, “Ascochlorin derivatives as ligands for nuclear hormone receptors” (J Med Chem, 2003).

How the values were obtained:
Estrogen receptor = target: T1, Estrogen receptor (Homo sapiens, UniProt P03372); assay: Minimum effective concentration required to activate Estrogen receptor 1 (ER alpha); Not detected
T1 sequence (P03372 whole entry): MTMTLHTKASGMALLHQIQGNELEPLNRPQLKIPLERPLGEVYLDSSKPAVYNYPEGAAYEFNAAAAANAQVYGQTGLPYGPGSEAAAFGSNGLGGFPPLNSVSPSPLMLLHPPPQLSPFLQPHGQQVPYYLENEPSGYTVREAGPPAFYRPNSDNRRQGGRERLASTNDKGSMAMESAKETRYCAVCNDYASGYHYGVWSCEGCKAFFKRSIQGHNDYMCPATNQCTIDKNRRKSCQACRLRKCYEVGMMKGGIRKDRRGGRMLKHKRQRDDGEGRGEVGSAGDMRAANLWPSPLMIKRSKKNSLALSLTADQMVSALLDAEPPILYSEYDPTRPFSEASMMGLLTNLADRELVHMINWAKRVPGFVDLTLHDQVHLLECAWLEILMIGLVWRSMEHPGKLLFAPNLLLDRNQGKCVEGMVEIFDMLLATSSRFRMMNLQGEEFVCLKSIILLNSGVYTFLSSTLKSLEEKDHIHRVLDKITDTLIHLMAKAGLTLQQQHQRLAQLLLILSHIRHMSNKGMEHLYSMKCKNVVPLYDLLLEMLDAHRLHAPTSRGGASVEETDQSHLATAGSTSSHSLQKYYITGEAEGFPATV

Estrogen receptor beta [1] = target: T2, Estrogen receptor beta (Homo sapiens, UniProt Q92731); assay: Minimum effective concentration required to activate Estrogen receptor 2 (ER beta); Not detected
U2OS (Homo sapiens) = assay: Concentration required for inhibition of U2OS cell growth
[2] = target: T3, Androgen receptor (Homo sapiens) (UniProt P10275); assay: Minimum effective concentration for androgen receptor (AR) activation
T3 sequence (whole entry): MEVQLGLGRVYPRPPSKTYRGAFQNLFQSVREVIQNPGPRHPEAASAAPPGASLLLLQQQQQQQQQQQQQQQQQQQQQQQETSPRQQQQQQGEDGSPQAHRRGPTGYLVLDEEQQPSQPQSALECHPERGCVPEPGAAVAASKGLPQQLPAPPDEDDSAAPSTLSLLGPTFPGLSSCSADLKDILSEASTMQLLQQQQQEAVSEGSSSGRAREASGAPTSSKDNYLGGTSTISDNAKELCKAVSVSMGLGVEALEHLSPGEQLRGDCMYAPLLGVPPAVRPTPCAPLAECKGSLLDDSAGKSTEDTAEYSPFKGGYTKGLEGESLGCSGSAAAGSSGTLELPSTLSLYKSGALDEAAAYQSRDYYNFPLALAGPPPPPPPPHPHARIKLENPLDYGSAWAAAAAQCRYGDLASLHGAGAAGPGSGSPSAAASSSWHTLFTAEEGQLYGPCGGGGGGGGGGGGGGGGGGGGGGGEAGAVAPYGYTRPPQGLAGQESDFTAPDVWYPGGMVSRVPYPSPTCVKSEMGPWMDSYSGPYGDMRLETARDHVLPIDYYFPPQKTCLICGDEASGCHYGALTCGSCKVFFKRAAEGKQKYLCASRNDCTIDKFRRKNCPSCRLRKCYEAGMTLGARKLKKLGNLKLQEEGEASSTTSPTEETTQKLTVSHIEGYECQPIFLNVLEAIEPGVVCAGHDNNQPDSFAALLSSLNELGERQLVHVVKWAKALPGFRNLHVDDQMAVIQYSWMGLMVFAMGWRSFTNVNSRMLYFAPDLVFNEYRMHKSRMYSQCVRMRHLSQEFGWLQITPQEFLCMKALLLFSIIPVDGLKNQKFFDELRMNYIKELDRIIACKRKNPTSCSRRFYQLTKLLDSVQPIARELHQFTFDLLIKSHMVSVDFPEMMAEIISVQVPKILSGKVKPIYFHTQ

[3] = target: T4, Nuclear receptor subfamily 1 group I member 2 (Homo sapiens, UniProt O75469); assay: Minimum effective concentration required to activate pregnane X receptor (PXR)
T4 sequence (O75469 whole entry): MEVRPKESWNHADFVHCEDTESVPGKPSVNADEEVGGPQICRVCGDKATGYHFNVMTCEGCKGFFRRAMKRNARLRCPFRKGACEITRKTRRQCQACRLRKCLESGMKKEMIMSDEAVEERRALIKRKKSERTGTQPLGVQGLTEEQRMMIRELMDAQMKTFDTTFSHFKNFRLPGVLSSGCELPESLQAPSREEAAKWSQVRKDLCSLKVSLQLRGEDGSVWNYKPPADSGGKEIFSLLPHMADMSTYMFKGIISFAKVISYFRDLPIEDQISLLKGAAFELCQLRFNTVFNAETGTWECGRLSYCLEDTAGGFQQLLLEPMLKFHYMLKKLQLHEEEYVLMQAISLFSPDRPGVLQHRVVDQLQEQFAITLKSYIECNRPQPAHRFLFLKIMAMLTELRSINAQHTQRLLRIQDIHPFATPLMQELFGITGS

Estrogen receptor beta [4] = target: T2, Estrogen receptor beta; assay: Minimum effective concentration for Estrogen receptor 2 (ER beta) inhibition
Outline: (§1)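 U2OS cells were calcium-phosphate co-transfected with an ER expression vector (2 µg), an ER reporter plasmid (4 µg) and pCMV-β-galactosidase (4 µg) as internal control. After 12 h cells were PBS-washed and recovered 4 h, then trypsinized and exposed to drugs for 20 h. Lysate reporter activity was normalised to β-gal and expressed as stimulation index; triplicate cultures.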

[5] = target: T5, Estrogen receptor (Homo sapiens) (UniProt P03372); assay: Minimum effective concentration for Estrogen receptor 1 (ER alpha) inhibition
T5 sequence (whole entry): T1 sequence (P03372 whole entry)
Outline: as §1

[6] = target: T6, Peroxisome proliferator-activated receptor alpha (Homo sapiens) (UniProt Q07869); assay: Minimum effective concentration for peroxisome proliferator activated receptor (PPAR alpha) activation
T6 sequence (whole entry): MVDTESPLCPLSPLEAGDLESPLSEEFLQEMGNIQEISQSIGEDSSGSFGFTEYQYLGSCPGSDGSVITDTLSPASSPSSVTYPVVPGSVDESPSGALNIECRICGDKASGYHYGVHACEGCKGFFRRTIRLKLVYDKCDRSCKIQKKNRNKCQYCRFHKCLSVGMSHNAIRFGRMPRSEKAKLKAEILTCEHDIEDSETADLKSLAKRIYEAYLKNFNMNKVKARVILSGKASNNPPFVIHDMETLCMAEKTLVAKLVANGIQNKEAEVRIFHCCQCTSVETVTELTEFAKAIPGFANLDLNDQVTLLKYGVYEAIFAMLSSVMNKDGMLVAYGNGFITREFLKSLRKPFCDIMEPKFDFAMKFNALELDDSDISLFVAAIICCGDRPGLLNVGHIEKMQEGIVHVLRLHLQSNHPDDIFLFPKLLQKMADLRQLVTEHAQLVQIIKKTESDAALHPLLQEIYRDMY

T2 sequence (Q92731 whole entry): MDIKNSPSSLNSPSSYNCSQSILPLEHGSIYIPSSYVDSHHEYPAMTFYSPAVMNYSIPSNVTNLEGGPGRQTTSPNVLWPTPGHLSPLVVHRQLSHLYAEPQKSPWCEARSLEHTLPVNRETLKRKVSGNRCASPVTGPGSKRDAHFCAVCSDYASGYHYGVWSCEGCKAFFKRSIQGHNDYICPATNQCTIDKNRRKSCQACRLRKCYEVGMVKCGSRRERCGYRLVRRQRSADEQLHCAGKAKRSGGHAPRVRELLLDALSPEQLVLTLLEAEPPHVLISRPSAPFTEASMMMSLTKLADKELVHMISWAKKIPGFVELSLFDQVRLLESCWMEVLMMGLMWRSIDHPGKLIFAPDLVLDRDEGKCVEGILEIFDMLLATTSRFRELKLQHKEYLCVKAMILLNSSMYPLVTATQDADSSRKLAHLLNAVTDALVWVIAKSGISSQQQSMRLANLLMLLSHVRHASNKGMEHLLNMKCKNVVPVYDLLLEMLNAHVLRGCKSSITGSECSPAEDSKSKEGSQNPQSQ

SMILES | MEC (Estrogen receptor) | MEC (Estrogen receptor beta [1]) | IC50 (U2OS (Homo sapiens)) [µM] | MEC [2] [µM] | MEC [3] [µM] | MEC (Estrogen receptor beta [4]) [µM] | MEC [5] [µM] | MEC [6] [µM]
CC(=O)Oc1c(Cl)c(C)c(C(=O)O)c(OC(C)=O)c1C/C=C(C)/C=C/[C@@]1(C)[C@H](C)CCC(=O)[C@@H]1C | Not Active | Not Active | 32 | 1 | 1 | – | – | –
CC(/C=C/[C@@]1(C)[C@H](C)CCC(=O)[C@@H]1C)=C\Cc1c(O)c(Cl)c(C)c(C=O)c1O [ASCOCHLORIN] | – | – | 1 | – | 1 | 1 | 1 | –
C/C(=C\Cc1c(O)c(Cl)c(C)c(C=O)c1O)CC/C=C(\C)C1=CC(=O)C(C)(C)O1 | Not Active | Not Active | 56 | – | 1 | – | – | 10
